Experimental data as given in ChEMBL document CHEMBL4387704, “Design, synthesis and biological evaluation of novel isoindolinone derivatives as potent histone deacetylase inhibitors” (Eur J Med Chem, 2019).

Key:
[1] = test system: MCF7; experiment: Antiproliferative activity against human MCF7 assessed as reduction in cell viability measured after 72 hrs using alamar blue based fluorescence method; format: functional; conditions: MCF7, 72 h
In short: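 HCT116 and MCF-7 grown in McCoy's 5A with 10% FBS and penicillin/streptomycin at 37 °C, 5% CO2. Cells plated in 96-well format and exposed to drug for 72 h. Alamar blue (1 mM solution) added, incubated 5–6 h, fluorescence read at 530/590 nm.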

[2] = organism: Homo sapiens; experiment: Selectivity index, ratio of IC50 of HDCA11 (unknown origin) to IC50 of HDCA1 (unknown origin)
[3] = test system: HL-60; experiment: Potency index, ratio of IC50 of chidamide to IC50 of test compound against human HL60 cells; format: functional
[4] = molecular target: Class 1 histone deacetylase (Homo sapiens) (UniProt Q13547+O15379+Q92769+Q9BY41); experiment: Inhibition of class I HDAC in human MCF7 cells assessed as increase in cellular histone H3 acetylation levels incubated for 24 hrs by Western blot; format: cell-based
In short: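 MCF-7 cells (1×10^6) seeded overnight, treated 24 h at 0.25, 2.5 or 25 μM. Lysed with protease inhibitor (EDTA-free); 30 µg total protein run on SDS-PAGE, blotted to nitrocellulose, probed for acetyl-H3, ECL detection.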

[5] = test system: MOLT-4; experiment: Growth inhibition of human MOLT4 cells assessed as cell growth inhibition at 10 uM incubated for 48 hrs by sulforhodamine B assay; format: functional; conditions: MOLT-4, 48 h, read-out: GI
[6] = test system: A549; experiment: Growth inhibition of human A549 cells assessed as cell growth inhibition at 10 uM incubated for 48 hrs by sulforhodamine B assay; format: functional; conditions: A549, 48 h, read-out: GI
[7] = test system: EKVX; experiment: Growth inhibition of human EKVX cells assessed as cell growth inhibition at 10 uM incubated for 48 hrs by sulforhodamine B assay; format: functional; conditions: read-out: GI
[8] = test system: HOP-62; experiment: Growth inhibition of human HOP62 cells assessed as cell growth inhibition at 10 uM incubated for 48 hrs by sulforhodamine B assay; format: functional; conditions: HOP-62, 48 h, read-out: GI
[9] = test system: NCI-H522; experiment: Growth inhibition of human NCI-H522 cells assessed as cell growth inhibition at 10 uM incubated for 48 hrs by sulforhodamine B assay; format: functional; conditions: NCI-H522, 48 h, read-out: GI
[10] = test system: HCT-15; experiment: Growth inhibition of human HCT15 cells assessed as cell growth inhibition at 10 uM incubated for 48 hrs by sulforhodamine B assay; format: functional; conditions: HCT-15, 48 h, read-out: GI
[11] = test system: HT-29; experiment: Growth inhibition of human HT-29 cells assessed as cell growth inhibition at 10 uM incubated for 48 hrs by sulforhodamine B assay; format: functional; conditions: HT-29, 48 h, read-out: GI
[12] = test system: SW-620; experiment: Growth inhibition of human SW620 cells assessed as cell growth inhibition at 10 uM incubated for 48 hrs by sulforhodamine B assay; format: functional; conditions: SW-620, 48 h, read-out: GI
[13] = test system: PC-3; experiment: Growth inhibition of human PC3 cells assessed as cell growth inhibition at 10 uM incubated for 48 hrs by sulforhodamine B assay; format: functional; conditions: PC-3, 48 h, read-out: GI
[14] = test system: SN12C; experiment: Growth inhibition of human SN12C cells assessed as cell growth inhibition at 10 uM incubated for 48 hrs by sulforhodamine B assay; format: functional; conditions: read-out: GI
[15] = test system: LOX IMVI; experiment: Growth inhibition of human LOXIMVI cells assessed as cell growth inhibition at 10 uM incubated for 48 hrs by sulforhodamine B assay; format: functional; conditions: read-out: GI
[16] = test system: M14; experiment: Growth inhibition of human M14 cells assessed as cell growth inhibition at 10 uM incubated for 48 hrs by sulforhodamine B assay; format: functional; conditions: M14, 48 h, read-out: GI
[17] = test system: SK-MEL-5; experiment: Growth inhibition of human SK-MEL-5 cells assessed as cell growth inhibition at 10 uM incubated for 48 hrs by sulforhodamine B assay; format: functional; conditions: SK-MEL-5, 48 h, read-out: GI
[18] = test system: UACC-257; experiment: Growth inhibition of human UACC257 cells assessed as cell growth inhibition at 10 uM incubated for 48 hrs by sulforhodamine B assay; format: functional; conditions: UACC-257, 48 h, read-out: GI
[19] = test system: BT-549; experiment: Growth inhibition of human BT549 cells assessed as cell growth inhibition at 10 uM incubated for 48 hrs by sulforhodamine B assay; format: functional; conditions: BT-549, 48 h, read-out: GI
[20] = test system: T47D; experiment: Growth inhibition of human T47D cells assessed as cell growth inhibition at 10 uM incubated for 48 hrs by sulforhodamine B assay; format: functional; conditions: read-out: GI
[21] = test system: Hs-578T; experiment: Growth inhibition of human Hs 578T cells assessed as cell growth inhibition at 10 uM incubated for 48 hrs by sulforhodamine B assay; format: functional; conditions: read-out: GI
[22] = test system: MDA-MB-231; experiment: Growth inhibition of human MDA-MB-231 cells assessed as cell growth inhibition at 10 uM incubated for 48 hrs by sulforhodamine B assay; format: functional; conditions: MDA-MB-231, 48 h, read-out: GI
[23] = Metabolic stability in human liver microsomes assessed as half life at 1 uM preincubated for 10 mins followed by NADPH addition measured upto 60 mins by LC-MS/MS analysis; format: ADME, Microsome
In short: (§1)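 Liver microsomes from male SD rat, dog or human at 0.5 mg/mL in 100 mM potassium phosphate pH 7.4 with 1 μM compound. Prewarmed 37 °C 10 min, started with 1 mM NADPH. Stopped at 0, 5, 10, 20, 40, 60 min with cold methanol containing glibenclamide internal standard; supernatant by LC–MS/MS; T1/2 and CLint derived.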

[24] = Metabolic stability in dog liver microsomes assessed as half life at 1 uM preincubated for 10 mins followed by NADPH addition measured upto 60 mins by LC-MS/MS analysis; format: ADME, Canis lupus familiaris, Microsome; in short: as §1
[25] = Metabolic stability in rat liver microsomes assessed as half life at 1 uM preincubated for 10 mins followed by NADPH addition measured upto 60 mins by LC-MS/MS analysis; format: ADME, Microsome; in short: as §1
[26] = Metabolic stability in rat liver microsomes assessed as internal clearance at 1 uM preincubated for 10 mins followed by NADPH addition measured upto 60 mins by LC-MS/MS analysis; format: ADME, Microsome; conditions: read-out: CLH; in short: as §1
[27] = AUC (0 to infinity) in Sprague-Dawley rat at 1 mg/kg, iv by LC-MS/MS analysis; format: ADME, organism-based; set-up: dose 1 mg/kg, route intravenous, time infinity; conditions: in vivo
In short: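 Male SD rats, 199-214 g, three per route. Single iv dose of 1 mg/kg or oral dose of 10 mg/kg. About 200 μL blood drawn from the jugular vein into heparinized tubes at set times, then spun to plasma. 30 μL plasma precipitated with CH3CN containing verapamil and glibenclamide as internal standards. Plasma drug level measured by LC-MS/MS.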

[28] = Terminal half life in Sprague-Dawley rat at 1 mg/kg, iv by LC-MS/MS analysis; format: ADME, organism-based; conditions: in vivo, read-out: beta t1/2 (converted)
In short: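 Male SD rats (199-214 g), three per route, single dose 1 mg/kg iv or 10 mg/kg po. Jugular blood (~200 μL) into heparinized tubes at set times; plasma by centrifugation, protein precipitation with acetonitrile containing verapamil and glibenclamide; drug measured by LC-MS/MS.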

[29] = AUC (0 to t) in Sprague-Dawley rat at 10 mg/kg, po by LC-MS/MS analysis; format: ADME, organism-based; conditions: in vivo

Class 1 histone deacetylase (Homo sapiens), sequence (O15379 whole entry, looked up): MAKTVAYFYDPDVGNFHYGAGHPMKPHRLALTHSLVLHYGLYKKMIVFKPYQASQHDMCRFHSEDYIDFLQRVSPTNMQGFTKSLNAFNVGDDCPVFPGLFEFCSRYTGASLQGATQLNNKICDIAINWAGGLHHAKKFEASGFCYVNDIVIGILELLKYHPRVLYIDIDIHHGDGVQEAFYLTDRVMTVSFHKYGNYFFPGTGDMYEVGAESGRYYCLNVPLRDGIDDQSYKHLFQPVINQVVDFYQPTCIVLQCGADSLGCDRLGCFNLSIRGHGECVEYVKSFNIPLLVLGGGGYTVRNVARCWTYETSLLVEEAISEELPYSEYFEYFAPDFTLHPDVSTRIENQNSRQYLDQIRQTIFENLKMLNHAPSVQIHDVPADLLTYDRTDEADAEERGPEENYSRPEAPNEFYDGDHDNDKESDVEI
Class 1 histone deacetylase (Homo sapiens), sequence (Q13547 whole entry, looked up): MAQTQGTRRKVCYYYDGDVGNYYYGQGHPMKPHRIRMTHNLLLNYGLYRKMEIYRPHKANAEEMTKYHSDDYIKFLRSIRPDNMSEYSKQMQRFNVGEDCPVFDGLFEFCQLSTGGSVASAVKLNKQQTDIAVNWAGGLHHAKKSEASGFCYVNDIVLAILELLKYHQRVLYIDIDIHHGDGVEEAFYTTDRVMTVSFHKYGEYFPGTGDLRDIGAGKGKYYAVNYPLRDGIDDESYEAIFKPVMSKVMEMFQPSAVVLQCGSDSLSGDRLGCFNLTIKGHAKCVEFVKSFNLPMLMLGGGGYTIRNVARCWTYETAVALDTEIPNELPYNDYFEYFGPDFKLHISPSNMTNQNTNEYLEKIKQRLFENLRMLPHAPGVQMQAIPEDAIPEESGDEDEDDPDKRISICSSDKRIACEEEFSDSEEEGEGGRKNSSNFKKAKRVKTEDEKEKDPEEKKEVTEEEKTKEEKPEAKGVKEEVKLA
Class 1 histone deacetylase (Homo sapiens), sequence (Q92769 whole entry, looked up): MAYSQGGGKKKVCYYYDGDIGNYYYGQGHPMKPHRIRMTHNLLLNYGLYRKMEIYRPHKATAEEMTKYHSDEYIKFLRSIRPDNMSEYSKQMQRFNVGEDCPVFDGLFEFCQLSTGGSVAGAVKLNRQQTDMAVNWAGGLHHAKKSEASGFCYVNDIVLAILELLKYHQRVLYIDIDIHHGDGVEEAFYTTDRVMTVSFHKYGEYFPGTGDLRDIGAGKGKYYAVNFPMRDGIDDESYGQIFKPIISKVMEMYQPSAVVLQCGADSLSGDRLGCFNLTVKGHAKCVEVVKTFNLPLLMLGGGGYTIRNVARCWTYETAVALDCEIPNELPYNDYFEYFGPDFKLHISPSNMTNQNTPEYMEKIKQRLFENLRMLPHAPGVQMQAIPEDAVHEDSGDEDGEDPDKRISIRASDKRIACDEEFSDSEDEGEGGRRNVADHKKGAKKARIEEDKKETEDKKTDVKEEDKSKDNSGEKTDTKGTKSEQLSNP
Class 1 histone deacetylase (Homo sapiens), sequence (Q9BY41 whole entry, looked up): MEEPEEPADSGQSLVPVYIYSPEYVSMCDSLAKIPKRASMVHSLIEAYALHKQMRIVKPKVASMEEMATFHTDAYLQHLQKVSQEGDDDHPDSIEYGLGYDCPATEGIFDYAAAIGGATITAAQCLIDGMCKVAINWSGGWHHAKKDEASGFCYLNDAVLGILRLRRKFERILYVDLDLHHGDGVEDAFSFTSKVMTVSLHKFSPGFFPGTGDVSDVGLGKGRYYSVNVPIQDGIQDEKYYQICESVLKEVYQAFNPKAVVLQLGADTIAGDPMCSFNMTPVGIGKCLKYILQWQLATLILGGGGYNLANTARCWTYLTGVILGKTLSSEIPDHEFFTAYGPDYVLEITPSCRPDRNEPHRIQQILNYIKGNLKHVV

## Nc1cc(F)ccc1NC(=O)c1ccc(CNC(=O)/C=C2\NC(=O)c3ccccc32)cc1
[1]
  IC50: 14.6 µM
[2]
  Ratio IC50: 10
[3]
  Ratio IC50: 5
[4]
  inhibition: Dose-dependent effect
[5]
  inhibition of growth at 10 µM: 63%
[6]
  inhibition of growth at 10 µM: 12.2%
[7]
  inhibition of growth at 10 µM: 11.7%
[8]
  inhibition of growth at 10 µM: 29.9%
[9]
  inhibition of growth at 10 µM: 70.7%
[10]
  inhibition of growth at 10 µM: 0.12%
[11]
  inhibition of growth at 10 µM: 40.4%
[12]
  inhibition of growth at 10 µM: 40.1%
[13]
  inhibition of growth at 10 µM: 39.4%
[14]
  inhibition of growth at 10 µM: 30.8%
[15]
  inhibition of growth at 10 µM: 15.7%
[16]
  inhibition of growth at 10 µM: 29.4%
[17]
  inhibition of growth at 10 µM: 34.7%
[18]
  inhibition of growth at 10 µM: 36.6%
[19]
  inhibition of growth at 10 µM: 6.06%
[20]
  inhibition of growth at 10 µM: 58.2%
[21]
  inhibition of growth at 10 µM: 29.3%
[22]
  inhibition of growth at 10 µM: 22.4%
[23]
  half-life at 1 µM: 4.87 h
[24]
  half-life at 1 µM: 3.35 h
[25]
  half-life at 1 µM: 2.02 h
[26]
  microsomal CLint at 1 µM: 11.7 µL/min/mg
[27]
  AUC(0-inf): 784 ng·h/mL
[28]
  half-life: 0.39 h
[29]
  AUC(0-t): 1710 ng·h/mL
